From PubChem BioAssay
Activity calls are given as the source filed them.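 The calls were made as follows, unless noted: active = current rise at least 3 SD above the untreated control mean in each of two repeat wells; inactive = the rest.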

Tests used:
[1] = thallium flux activation in parental CHO cells, counter-screen for KCNQ1 potentiator project (AID 493006;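 active = duplicate-averaged activation above buffer control mean plus 5 SD of those controls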); conditions: parental CHO-K1 cells, FluxOR thallium flux, at 10 µM; hits give high values
Summary of the method: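 Assay system: Untransfected host CHO-K1 cells with FluxOR thallium dye | Probe or stimulus: Potassium/thallium depolarization pulse | Schedule: Overnight 37 °C plating, 90 min RT dye, 20 min compound | Detection: Kinetic thallium-flux fluorescence | Read-out: Max-minus-min fluorescence over baseline, percent of buffer-to-R-L3 span | Benchmarks: Low control buffer, high control R-L3 activator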

[2] = molecular target: Potassium voltage-gated channel subfamily KQT member 1 (Homo sapiens) (UniProt P51787); experiment: KCNQ1 potassium channel potentiators, confirmation, FluxOR thallium flux, CHO cells, duplicates (AID 493007;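 active = potentiation averaged over duplicate wells exceeding buffer-only control mean by more than 3 SD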;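 as to outcome: cells depolarized by a potassium plus thallium sulfate stimulus after compound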); conditions: KCNQ1 cell line, FluxOR thallium flux fluorescence, at 10 µM; hits give high values, % of reference activator effect, buffer zero
Summary of the method: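 Material: KCNQ1-expressing CHO cell line; Incubation: FluxOR dye loading 90 min, compound exposure 20 min, room temperature; Detection: FluxOR Tl+ flux fluorescence, 10 s baseline plus 110 s recording; Read-out: percent activation between buffer and R-L3 responses; Control set: buffer-only wells as 0% and R-L3 activator as 100%; Replication: duplicate wells per compound.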

[3] = molecular target: Potassium voltage-gated channel subfamily KQT member 2 (Rattus norvegicus) (UniProt O88943); experiment: rat KCNQ2 channel potentiation, selectivity assay for KCNQ1 potentiator project, KCNQ2-CHO-K1 cells (AID 493009;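 active = mean duplicate potentiation above the buffer control mean plus 5 SD of buffer wells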;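 also: assay conditions were tuned for KCNQ1 rather than KCNQ2 modulators; signal is max minus min fluorescence divided by baseline after thallium stimulus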); conditions: FluxOR thallium flux fluorescence, at 10 µM; hits give high values, scaled: buffer 0, activator control 100
[4] = molecular target: Potassium voltage-gated channel subfamily KQT member 1 (Homo sapiens) (UniProt P51787); experiment: KCNQ1 channel current potentiators, confirmation, orthogonal assay for KCNQ1 potentiator project, IonWorks patch clamp, KCNQ1-CHO cells (AID 493184); conditions: automated patch clamp current, at 10 µM; hits give high values
Summary of the method: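 assay system = KCNQ1-expressing CHO cells | medium = external bath solution at pH 7.4 | probe or stimulus = 2,000 ms depolarization, -90 to +40 mV | compound dosing = 10 µM final, single point | measured by = automated voltage clamp, amphotericin B perforated patch | measure = percent current increase versus pre-compound level | replication = duplicates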

Chain of Potassium voltage-gated channel subfamily KQT member 1 (Homo sapiens) (P51787 whole entry, looked up): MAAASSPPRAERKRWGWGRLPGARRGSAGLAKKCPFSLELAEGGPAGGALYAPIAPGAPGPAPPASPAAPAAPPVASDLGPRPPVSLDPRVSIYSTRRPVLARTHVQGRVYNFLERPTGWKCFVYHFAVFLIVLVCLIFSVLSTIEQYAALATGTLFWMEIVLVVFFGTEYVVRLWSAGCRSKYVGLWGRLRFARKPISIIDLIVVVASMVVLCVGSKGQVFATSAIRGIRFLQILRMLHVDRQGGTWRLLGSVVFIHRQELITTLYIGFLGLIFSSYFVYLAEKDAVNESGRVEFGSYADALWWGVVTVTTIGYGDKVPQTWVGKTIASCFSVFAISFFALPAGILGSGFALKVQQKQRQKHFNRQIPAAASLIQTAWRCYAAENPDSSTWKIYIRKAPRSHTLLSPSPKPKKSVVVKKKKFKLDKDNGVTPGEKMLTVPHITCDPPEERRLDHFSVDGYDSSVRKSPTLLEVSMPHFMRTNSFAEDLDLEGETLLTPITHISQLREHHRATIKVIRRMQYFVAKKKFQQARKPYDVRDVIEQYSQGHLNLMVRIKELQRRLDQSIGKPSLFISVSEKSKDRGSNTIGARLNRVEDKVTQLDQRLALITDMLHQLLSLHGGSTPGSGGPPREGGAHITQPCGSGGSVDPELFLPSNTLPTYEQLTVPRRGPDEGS
Chain of Potassium voltage-gated channel subfamily KQT member 2 (Rattus norvegicus) (O88943 whole entry, looked up): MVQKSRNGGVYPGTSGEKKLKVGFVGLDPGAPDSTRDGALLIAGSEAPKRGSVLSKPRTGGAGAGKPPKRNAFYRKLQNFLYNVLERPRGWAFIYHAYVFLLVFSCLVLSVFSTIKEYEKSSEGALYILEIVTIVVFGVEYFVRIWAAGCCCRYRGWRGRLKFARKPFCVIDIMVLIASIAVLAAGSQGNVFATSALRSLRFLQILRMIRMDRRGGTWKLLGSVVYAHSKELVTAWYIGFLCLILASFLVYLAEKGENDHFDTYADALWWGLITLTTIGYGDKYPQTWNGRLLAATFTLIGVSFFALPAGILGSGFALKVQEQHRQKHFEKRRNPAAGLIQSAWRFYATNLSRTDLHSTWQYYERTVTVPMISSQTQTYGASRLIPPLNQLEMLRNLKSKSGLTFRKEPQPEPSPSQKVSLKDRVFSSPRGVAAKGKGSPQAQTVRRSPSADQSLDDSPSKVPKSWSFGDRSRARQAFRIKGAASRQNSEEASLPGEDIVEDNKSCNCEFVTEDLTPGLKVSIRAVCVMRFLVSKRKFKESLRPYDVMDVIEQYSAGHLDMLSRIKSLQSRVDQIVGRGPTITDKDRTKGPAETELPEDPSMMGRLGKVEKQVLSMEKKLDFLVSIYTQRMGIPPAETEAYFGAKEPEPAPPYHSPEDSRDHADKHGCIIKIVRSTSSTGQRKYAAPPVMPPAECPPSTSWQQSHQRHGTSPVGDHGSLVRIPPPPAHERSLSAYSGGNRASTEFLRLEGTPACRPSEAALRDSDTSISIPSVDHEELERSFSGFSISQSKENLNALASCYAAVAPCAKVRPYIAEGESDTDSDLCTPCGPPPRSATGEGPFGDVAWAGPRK

Structure (SMILES)	outcome [1]	outcome [2]	outcome [3]	outcome [4]	activation [1]	potentiation [2]	potentiation [3]
CCc1nc2sc3c(=O)[nH]cnc3c2c2c1CSC(C)(C)C2	inactive	inactive	inactive	inactive	–	–	–
CCn1c(CC(=O)Nc2ccccc2)nnc1SCC(=O)Nc1nncs1	inactive	inactive	inactive	inactive	–	–	–
COc1ccc(S(=O)(=O)N2CCCC(C(=O)O)C2)cc1 (stereo not given)	inactive	inactive	inactive	inactive	–	–	–
Nc1nc(COc2ccccc2C=O)nc(Nc2ccccc2)n1	inactive	inactive	inactive	inactive	–	–	–
Oc1ccc2ccccc2c1N=Nc1nccs1	–	–	–	inactive	328% (active)	258% (active)	426% (active)
CC(=O)c1cccc(NC(=S)NC(=O)c2ccc(Cl)cc2)c1	inactive	inactive	inactive	inactive	–	–	–
Cn1nccc1C(=O)NC(=S)Nc1cc(Cl)cc(Cl)c1	–	–	–	inactive	141% (active)	20.5% (active)	178% (active)
Oc1c(Cl)cc(Cl)cc1C=Nc1ccc2c(c1)OCCO2	–	–	inactive	inactive	174% (active)	25.5% (active)	–
O=C(O)c1c2c(nc3ccccc13)/C(=C/c1cccc([N+](=O)[O-])c1)CCC2	–	–	–	inactive	172% (active)	64% (active)	199% (active)
O=c1c2ccccc2sn1-c1ccccc1	–	–	–	inactive	180% (active)	59% (active)	148% (active)
CCCCn1c(SCC(=O)/C(C#N)=C(\C)N)nc2ccccc2c1=O	inactive	inactive	inactive	inactive	–	–	–
CCOC(=O)c1cc(CC)sc1NC(=O)CC1Sc2ccc(C(F)(F)F)cc2NC1=O (stereo not given)	inactive	inactive	inactive	inactive	–	–	–
CCCCOC(=O)c1cc(C)nc2ccc(Br)cc12	–	–	–	inactive	306% (active)	172% (active)	320% (active)
COc1cccc(/C=N/n2c(-c3cccs3)n[nH]c2=S)c1	–	–	–	inactive	286% (active)	160% (active)	265% (active)
COc1ccc(C(=O)CC(=O)C(=O)Nc2ccccc2Cl)cc1	–	–	inactive	inactive	139% (active)	25% (active)	–
Cc1cccc(-c2n[nH]c(=S)n2/N=C/c2cccs2)c1	–	–	–	inactive	138% (active)	22.5% (active)	149% (active)
COC(=O)c1ccccc1NC(=S)NC(NC(=O)c1ccco1)C(Cl)(Cl)Cl (stereo not given)	–	–	–	inactive	138% (active)	54% (active)	232% (active)
CCOC(=O)c1cnc2c(C(=O)OC)cccc2c1NCCN1CCOCC1	inactive	inactive	inactive	inactive	–	–	–
O=C(NC(=S)Nc1ccccc1N1CCOCC1)c1sc2ccccc2c1Cl	inactive	–	inactive	inactive	–	34% (active)	–
CC(=O)O[C@H]1CSC[C@H]1NC(=O)c1ccccc1	inactive	inactive	inactive	inactive	–	–	–

Structure (SMILES)	outcome [1]	outcome [2]	outcome [3]	outcome [4]	activation [1]	potentiation [2]	potentiation [3]
CCS(=O)(=O)Nc1ccc(C(=O)CC2(O)C(=O)Nc3ccccc32)cc1 (stereo not given)	inactive	inactive	inactive	inactive	–	–	–
CCOC(=O)c1sc2ncnc(NCC(c3cccs3)N(C)C)c2c1C (stereo not given)	–	–	–	inactive	255% (active)	87% (active)	263% (active)
Cc1cc(C)n(-c2nc3ccccc3nc2N2CCN(C(=O)c3ccc(Cl)cc3)CC2)n1	inactive	inactive	inactive	inactive	–	–	–
CCC(C)n1c(=S)[nH]c2c(sc3ccc([N+](=O)[O-])cc32)c1=O (stereo not given)	–	–	–	inactive	764% (active)	342% (active)	709% (active)
O=C(CCC1CCN(C(=O)c2cncs2)CC1)Nc1ccccc1	–	–	–	inactive	446% (active)	164% (active)	464% (active)
CC1C/C(=C/c2ccncc2)C(=O)/C(=C/c2ccncc2)C1 (stereo not given)	inactive	inactive	inactive	inactive	–	–	–
Nc1c(Cl)cc(C2=NCCn3nc4cc(C(F)(F)F)ccc4c32)cc1Cl	inactive	inactive	inactive	inactive	–	–	–
CC(c1ccccc1C(O)(c1ccccc1)c1ccccc1)N(C)C (stereo not given)	inactive	inactive	inactive	inactive	–	–	–
COc1ccccc1C(=O)NNC(=O)C(=O)Nc1ccc(C)c(Cl)c1	–	–	–	inactive	552% (active)	235% (active)	512% (active)
OCCN1CCN(C2CCC(c3ccc(F)cc3)c3ccc(F)cc32)CC1 (stereo not given)	inactive	inactive	inactive	inactive	–	–	–
Cc1ccc(C(=O)N/N=C(/CC(=O)c2cccs2)C(F)(F)F)cc1	–	–	–	inactive	234% (active)	66.5% (active)	246% (active)
CC1CCCN(c2ccc(C(=O)NCc3ccccc3)cn2)C1 (stereo not given)	–	–	–	inactive	155% (active)	26% (active)	152% (active)
Cc1cc(SCNC(=O)c2ccccc2)ncn1	inactive	inactive	inactive	inactive	–	–	–
CCC1CCCCN1C(=S)NC(=O)c1cccs1 (stereo not given)	–	–	–	inactive	470% (active)	216% (active)	493% (active)
CCc1cc2c(=O)[nH]c(-c3ccccn3)nc2s1	inactive	–	–	inactive	–	26% (active)	226% (active)
CC1CCc2c(sc(NS(=O)(=O)c3ccccc3)c2C(=O)OC(C)C)C1 (stereo not given)	–	–	–	inactive	284% (active)	156% (active)	380% (active)
CCN(CC)C(=S)NC(=O)c1ccc(Cl)cc1Cl	–	–	–	inactive	226% (active)	50% (active)	196% (active)
CCOC(=O)Cn1nc(-c2ccc(F)cc2)cc(Cc2ccccc2)c1=O	inactive	inactive	inactive	inactive	–	–	–
CC(C)(C)CC(C)(C)NCC(O)COCCOc1ccc(Br)cc1 (stereo not given)	inactive	inactive	inactive	inactive	–	–	–
COc1cccc(CN(C)C(=O)c2cc(COc3ccc4ncccc4c3)on2)c1	inactive	inactive	inactive	inactive	–	–	–

Structure (SMILES)	outcome [1]	outcome [2]	outcome [3]	outcome [4]	activation [1]	potentiation [2]	potentiation [3]
Cc1ccc(S(=O)(=O)n2cccc2CO)cc1	inactive	inactive	inactive	inactive	–	–	–
Cc1ccc2nc(NC(=S)NC(=O)c3ccco3)sc2c1	–	–	–	inactive	360% (active)	138% (active)	325% (active)
C=CCN(CC=C)C(=S)NC(=O)c1ccc(OC)cc1	–	–	–	inactive	187% (active)	43.5% (active)	162% (active)
O=C(c1cc(COc2ccc3ncccc3c2)on1)N1CCCC(O)C1 (stereo not given)	inactive	inactive	inactive	inactive	–	–	–
S=c1[nH]c2cc(-c3ccccc3)ccc2o1	–	–	–	inactive	306% (active)	89.5% (active)	318% (active)
O=C(CSc1nnnn1-c1ccc(F)cc1)Nc1ccc(N2CCOCC2)c(Cl)c1	inactive	inactive	inactive	inactive	–	–	–
CC1SCC(=NOCc2c(Cl)cccc2Cl)CS1 (stereo not given)	inactive	inactive	inactive	inactive	–	–	–
CNC(=S)Nc1sc2c(c1C(=O)OC)CCC2	–	–	–	inactive	252% (active)	89.5% (active)	287% (active)
Cc1[nH][nH]c(=O)c1C(c1ccc(-c2ccc(F)cc2)o1)c1c(C)[nH][nH]c1=O	inactive	inactive	inactive	inactive	–	–	–
Cc1ccccc1Cn1c(O)c(N=NC(=S)Nc2ccccc2F)c2ccccc21	inactive	–	inactive	inactive	–	36% (active)	–
CCCNC1=CC(=O)CC(C)(C)C1	inactive	inactive	inactive	inactive	–	–	–
Cc1nc(NCCc2cnc[nH]2)c2oc3ccccc3c2n1	inactive	inactive	inactive	inactive	–	–	–
CN(C)S(=O)(=O)c1ccc(Cl)c(NC(=O)CN2CCCCCC2)c1	inactive	inactive	inactive	inactive	–	–	–
COc1ccc(C(=O)O/N=C(\N)Cc2ccc(Cl)cc2)cc1OC	inactive	inactive	inactive	inactive	–	–	–
O=C(C1CCN(Cc2ccccc2)CC1)N1CCN(C/C=C/c2ccccc2)CC1	inactive	inactive	inactive	inactive	–	–	–
C#CCOCCOCCOCCNc1nc(N2CCN(C(=O)C([C@@H](C)CC)n3cc(C(N)Cc4ccc(O)cc4)nn3)CC2)nc(N2CCN(C(=O)[C@H](CCC(=O)O)n3cc(C(N)CC(C)C)nn3)CC2)n1 (stereo not given in full)	inactive	inactive	inactive	inactive	–	–	–
Cc1ccccc1C(=O)NCc1ccncc1	inactive	inactive	inactive	inactive	–	–	–
O=c1[nH]cc(N=Cc2cc(Cl)cc(Cl)c2O)c(=O)[nH]1	–	inactive	inactive	inactive	188% (active)	–	–
O=Cc1cc2ccccc2nc1SCCCF	inactive	inactive	inactive	inactive	–	–	–
COc1ccc(C2c3ccc4ccccc4c3Oc3ncn(CCN4CCOCC4)c(=N)c32)cc1 (stereo not given)	inactive	inactive	inactive	inactive	–	–	–
